The assay has as its target T1, Zinc finger protein GLI1 (Homo sapiens, UniProt P08151).
T1 sequence (P08151 whole entry): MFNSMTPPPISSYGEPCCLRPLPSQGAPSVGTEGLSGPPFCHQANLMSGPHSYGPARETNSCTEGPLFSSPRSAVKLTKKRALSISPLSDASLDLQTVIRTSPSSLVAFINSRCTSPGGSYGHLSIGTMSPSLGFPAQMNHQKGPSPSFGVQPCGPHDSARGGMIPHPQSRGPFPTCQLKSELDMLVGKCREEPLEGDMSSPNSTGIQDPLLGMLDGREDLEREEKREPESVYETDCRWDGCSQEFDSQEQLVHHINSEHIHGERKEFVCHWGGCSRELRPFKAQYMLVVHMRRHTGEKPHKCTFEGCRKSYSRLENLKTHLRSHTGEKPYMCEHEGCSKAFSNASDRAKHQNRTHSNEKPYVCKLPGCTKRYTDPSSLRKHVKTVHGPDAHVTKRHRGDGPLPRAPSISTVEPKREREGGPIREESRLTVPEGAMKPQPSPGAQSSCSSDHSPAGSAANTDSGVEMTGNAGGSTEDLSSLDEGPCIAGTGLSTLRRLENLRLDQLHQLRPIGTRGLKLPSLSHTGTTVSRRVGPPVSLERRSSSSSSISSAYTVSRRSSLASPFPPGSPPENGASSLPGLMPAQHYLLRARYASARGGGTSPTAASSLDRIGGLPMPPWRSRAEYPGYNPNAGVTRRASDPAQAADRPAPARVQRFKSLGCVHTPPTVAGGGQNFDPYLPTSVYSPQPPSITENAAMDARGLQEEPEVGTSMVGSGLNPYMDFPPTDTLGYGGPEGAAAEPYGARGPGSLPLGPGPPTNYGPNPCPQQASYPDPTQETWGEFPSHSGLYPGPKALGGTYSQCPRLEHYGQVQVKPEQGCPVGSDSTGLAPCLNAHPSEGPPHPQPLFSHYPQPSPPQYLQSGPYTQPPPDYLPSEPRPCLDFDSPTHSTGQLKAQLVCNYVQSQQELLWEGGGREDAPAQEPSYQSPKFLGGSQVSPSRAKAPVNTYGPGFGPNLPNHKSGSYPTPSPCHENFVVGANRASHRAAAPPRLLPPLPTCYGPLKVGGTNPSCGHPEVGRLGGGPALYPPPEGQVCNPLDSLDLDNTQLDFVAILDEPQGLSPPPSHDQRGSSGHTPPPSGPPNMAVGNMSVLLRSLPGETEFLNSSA
Description: Inhibition of exogenously transfected human Gli1-mediated transcriptional activity in mouse C3H10T1/2 cells after 24 hrs by luciferase reporter gene assay. Summed up: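 They were replated 18 h later, given compound or DMSO 6 h after plating, and exposed for 24 h at 37 °C, 5% CO2. Lysate was read by dual luciferase as firefly/Renilla, triplicate, DMSO = 0%. IC50 came from curve fitting.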
For orientation: In a reporter assay the amount or activity of a reporter protein is the signal.

Molecules are shown by their SMILES.

In turn, `C[C@H](C(=O)N(CCc1ccc(O)cc1)CCc1ccc(O)cc1)c1cccc(C(=O)c2ccccc2)c1` [(S)-2-(3-Benzoylphenyl)-N,N-bis(4-hydroxyphenethyl)propanamide] had an IC50 of 9.4 µM. The result for `C[C@H](C(=O)NCCc1ccc(O)cc1)c1cccc(C(=O)c2ccccc2)c1` [(S)-2-(3-Benzoylphenyl)-N-(4-hydroxyphenethyl)propanamide] reads 11.4 µM. In turn, `CCCN(CCc1ccc(O)cc1)C(=O)[C@@H](C)c1cccc(C(=O)c2ccccc2)c1` [(S)-2-(3-Benzoylphenyl)-N-(4-hydroxyphenethyl)-N-propylpropanamide] came in with an IC50 of 6.9 µM.

For orientation: IC50 means the point on the concentration scale where inhibition reaches its midpoint.

For the origin of these results see BindingDB's records for doi:10.1021/jm900106f (St. Jude Children'S Research Hospital, 2009).
